Results on eight molecules are retold here after ChEMBL document CHEMBL1123152, “Synthesis, structure, and antitumor and antiviral activities of a series of 5-halouridine cyclic 3',5'-monophosphates” (1986).

Values after ≈ are worked out from the molar mass of the structure shown.

One experiment relates to L1210. Kind of experiment: Cytostatic activity against proliferation of L1210/0 cells (murine leukemia L1210 cells). The settings on record: Mus musculus, read-out: ID50 (the source's name). It is filed as functional. The method in brief: (§1)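 Tumor cell proliferation assay. L1210/0 is the parental murine leukemia line and Raji/0 the parental human lymphoblast line, with a deoxythymidine kinase deficient Raji subline. Value is the ID50, the dose that inhibits cell proliferation by 50%.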
With `O=c1[nH]c(=O)n([C@@H]2O[C@H](COP(=O)(O)O)[C@@H](O)[C@H]2O)cc1Br`, the IC50 is 385 µg/mL (≈ 955 µM).
As for `O=c1[nH]c(=O)n(C2O[C@H](COP(=O)(O)O)[C@@H](O)[C@@H]2O)cc1F` (some centres not stated), the IC50 turned out to be 0.024 µg/mL (≈ 0.0701 µM).
In the case of `O=c1[nH]c(=O)n([C@@H]2O[C@H](CO)[C@@H](O)[C@@H]2O)cc1Br`, the IC50 was found to be 210 µg/mL (≈ 650 µM).
For `O=c1[nH]c(=O)n([C@@H]2O[C@H](COP(=O)(O)O)[C@@H](O)[C@H]2O)cc1I`, the IC50 came to 703 µg/mL (≈ 1560 µM).
For the molecule `O=c1[nH]cc(F)c(=O)[nH]1` [FLUOROURACIL], the IC50 stood at 0.208 µg/mL (≈ 1.6 µM).
Turning to `O=c1[nH]cc(I)c(=O)[nH]1`, the IC50 is above 1000 µg/mL.
For the molecule `Oc1ncc(Cl)c(O)n1`, the IC50 worked out at 455 µg/mL (≈ 3110 µM).
In the case of `O=c1[nH]c(=O)n([C@@H]2O[C@@H]3COP(=O)(O)O[C@H]3[C@H]2O)cc1I`, the IC50 worked out at 315 µg/mL (≈ 729 µM).

The subject of another experiment is L1210. Kind of experiment: Cytostatic activity against proliferation of L1210/BdU cells (deoxythymidine kinase deficient L1210 cells). The settings on record: Mus musculus, read-out: ID50 (the source's name). Type of experiment: functional. The method in brief: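 Murine L1210 subline deficient in deoxythymidine kinase (L1210/BdU), selected for growth in 260 μg/mL 5-bromo-dU. Proliferation assay; value is the ID50, the dose that inhibits tumor cell proliferation by 50%.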
Consider `O=c1[nH]c(=O)n([C@@H]2O[C@H](COP(=O)(O)O)[C@@H](O)[C@H]2O)cc1Br`, for which the IC50 turned out to be 376 µg/mL (≈ 933 µM).
For `O=c1[nH]c(=O)n(C2O[C@H](COP(=O)(O)O)[C@@H](O)[C@@H]2O)cc1F` (some centres not stated), the IC50 is 0.03 µg/mL (≈ 0.0877 µM).
`O=c1[nH]c(=O)n([C@@H]2O[C@H](CO)[C@@H](O)[C@@H]2O)cc1Br`: the IC50 worked out at 335 µg/mL (≈ 1040 µM).
With `O=c1[nH]c(=O)n([C@@H]2O[C@H](COP(=O)(O)O)[C@@H](O)[C@H]2O)cc1I`, the IC50 was above 1000 µg/mL.
For `O=c1[nH]cc(F)c(=O)[nH]1` [FLUOROURACIL], the IC50 stood at 0.286 µg/mL (≈ 2.2 µM).
On the same count and under the same terms, under `O=c1[nH]cc(I)c(=O)[nH]1` stands above 1000 µg/mL.
In the case of `Oc1ncc(Cl)c(O)n1`, the IC50 turned out to be 660 µg/mL (≈ 4500 µM).
As for `O=c1[nH]c(=O)n([C@@H]2O[C@@H]3COP(=O)(O)O[C@H]3[C@H]2O)cc1I`, the IC50 worked out at 344 µg/mL (≈ 796 µM).

The subject of the next experiment is Raji. Kind of experiment: Cytostatic activity against proliferation of Raji/0 cells (human lymphoblast Raji cells). It is filed as functional. The note with it: read-out: ID50 (the source's name). The method, boiled down:
as §1
For the molecule `O=c1[nH]c(=O)n([C@@H]2O[C@H](COP(=O)(O)O)[C@@H](O)[C@H]2O)cc1Br`, the IC50 was found to be 48 µg/mL (≈ 119 µM).
As for `O=c1[nH]c(=O)n(C2O[C@H](COP(=O)(O)O)[C@@H](O)[C@@H]2O)cc1F` (some centres not stated), the IC50 turned out to be 0.029 µg/mL (≈ 0.0848 µM).
Take `O=c1[nH]c(=O)n([C@@H]2O[C@H](CO)[C@@H](O)[C@@H]2O)cc1Br`: the IC50 amounted to 32 µg/mL (≈ 99 µM).
Take `O=c1[nH]c(=O)n([C@@H]2O[C@H](COP(=O)(O)O)[C@@H](O)[C@H]2O)cc1I`: the IC50 is above 1000 µg/mL.
Regarding `O=c1[nH]cc(F)c(=O)[nH]1` [FLUOROURACIL], the IC50 is 1.35 µg/mL (≈ 10.4 µM).
With `O=c1[nH]cc(I)c(=O)[nH]1`, the IC50 is above 1000 µg/mL.
As to `Oc1ncc(Cl)c(O)n1`, the IC50 was above 1000 µg/mL.
For `O=c1[nH]c(=O)n([C@@H]2O[C@@H]3COP(=O)(O)O[C@H]3[C@H]2O)cc1I`, the IC50 came out at 359 µg/mL (≈ 831 µM).

The test system of another experiment is Raji. Kind of experiment: Cytostatic activity against proliferation of Raji/TK cells (deoxythymidine kinase deficient Raji cells). Type of experiment: functional. The settings on record: Homo sapiens, read-out: ID50 (the source's name). The method, boiled down:
as §1
Regarding `O=c1[nH]c(=O)n([C@@H]2O[C@H](COP(=O)(O)O)[C@@H](O)[C@H]2O)cc1Br`, the IC50 is above 1000 µg/mL.
Regarding `O=c1[nH]c(=O)n(C2O[C@H](COP(=O)(O)O)[C@@H](O)[C@@H]2O)cc1F` (some centres not stated), the IC50 came to 0.141 µg/mL (≈ 0.412 µM).
As to `O=c1[nH]c(=O)n([C@@H]2O[C@H](CO)[C@@H](O)[C@@H]2O)cc1Br`, the IC50 was 950 µg/mL (≈ 2940 µM).
For `O=c1[nH]c(=O)n([C@@H]2O[C@H](COP(=O)(O)O)[C@@H](O)[C@H]2O)cc1I`, the IC50 was above 1000 µg/mL.
On the same count and under the same terms, in the case of `O=c1[nH]cc(F)c(=O)[nH]1` [FLUOROURACIL] it was 3.37 µg/mL (≈ 25.9 µM); in that of `O=c1[nH]cc(I)c(=O)[nH]1`, 612 µg/mL (≈ 2570 µM); in that of `Oc1ncc(Cl)c(O)n1`, above 1000 µg/mL.
Turning to `O=c1[nH]c(=O)n([C@@H]2O[C@@H]3COP(=O)(O)O[C@H]3[C@H]2O)cc1I`, the IC50 was 722 µg/mL (≈ 1670 µM).
